Active and inactive are the calls of the source. The calls are words filed in the database; no cut-off is given here. Where a SMILES comes first, the peptide text is derived from it. Bridges are numbered along the chain shown (N, C = ends). Roman numbers before positions name the chains, in order. [ ]: non-standard residue; d: D form. F2Pmp = N[C@@H](Cc1ccc(C(F)(F)P(=O)(O)O)cc1)C(=O)O; pY = N[C@@H](Cc1ccc(OP(=O)(O)O)cc1)C(=O)O; 2Nal = N[C@@H](Cc1ccc2ccccc2c1)C(=O)O; βAla = NCCC(=O)O
Tests used:
[1] = molecular target: Signal transducer and activator of transcription 3 (Homo sapiens) (UniProt P40763); assay: Inhibition of OSM-stimulated STAT3 activity in human U3A cell at 25 uM pretreated for 24 hrs followed by OSM stimulation and measured after 6 hrs by bright Glo-luciferase reporter gene assay
Method in brief: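 STAT3-luc U3A fibrosarcoma reporter cells seeded at 10⁴ cells/well overnight. Pretreated with peptide or vehicle (10 or 25 μM) for 24 h at 37 °C in DMEM + 10% FBS, then stimulated 6 h with OSM 10 ng/mL. Luciferase read by Bright-Glo luminescence. Controls: OSM alone and unstimulated cells.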

[2] = Stability in human HeLa cell lysate assessed as compound remaining at 150 uM measured after 24 hrs by reverse-phase HPLC assay; assay type: ADME, subcellular; settings: read-out: Stabilty
Method in brief: (§1)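 Clarified lysate made from HeLa cells lysed on ice for 15 min in 50 mM Tris, 250 mM NaCl, 0.5% IGEPAL CA-630, pH 8.0. Peptide added at 150 μM and held at 37 °C. Peak area normalized to time zero.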

[3] = test system: MDA-MB-468; assay: Cytotoxicity against human MDA-MB-468 cells assessed as cell viability at 25 uM measured after 72 hrs by Celltiter-Glo assay; assay type: functional, cell-based
Method in brief: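 MDA-MB-468 breast cancer cells seeded at 3 × 10³ cells/well overnight, then given peptide or vehicle (10 or 25 μM) and kept at 37 °C for 72 h. Viability read by CellTiter-Glo luminescence.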

[4] = Stability of the compound in DMEM with 10% FBS (fetal bovine serum) at 150 uM measured at 24 hrs by reverse-phase HPLC assay
[5] = Stability in human HeLa cell lysate assessed as compound remaining at 150 uM measured after 1 hr by reverse-phase HPLC assay; assay type: ADME, subcellular; settings: read-out: Stabilty; method in brief: as §1

Chain of Signal transducer and activator of transcription 3 (Homo sapiens) (P40763 whole entry): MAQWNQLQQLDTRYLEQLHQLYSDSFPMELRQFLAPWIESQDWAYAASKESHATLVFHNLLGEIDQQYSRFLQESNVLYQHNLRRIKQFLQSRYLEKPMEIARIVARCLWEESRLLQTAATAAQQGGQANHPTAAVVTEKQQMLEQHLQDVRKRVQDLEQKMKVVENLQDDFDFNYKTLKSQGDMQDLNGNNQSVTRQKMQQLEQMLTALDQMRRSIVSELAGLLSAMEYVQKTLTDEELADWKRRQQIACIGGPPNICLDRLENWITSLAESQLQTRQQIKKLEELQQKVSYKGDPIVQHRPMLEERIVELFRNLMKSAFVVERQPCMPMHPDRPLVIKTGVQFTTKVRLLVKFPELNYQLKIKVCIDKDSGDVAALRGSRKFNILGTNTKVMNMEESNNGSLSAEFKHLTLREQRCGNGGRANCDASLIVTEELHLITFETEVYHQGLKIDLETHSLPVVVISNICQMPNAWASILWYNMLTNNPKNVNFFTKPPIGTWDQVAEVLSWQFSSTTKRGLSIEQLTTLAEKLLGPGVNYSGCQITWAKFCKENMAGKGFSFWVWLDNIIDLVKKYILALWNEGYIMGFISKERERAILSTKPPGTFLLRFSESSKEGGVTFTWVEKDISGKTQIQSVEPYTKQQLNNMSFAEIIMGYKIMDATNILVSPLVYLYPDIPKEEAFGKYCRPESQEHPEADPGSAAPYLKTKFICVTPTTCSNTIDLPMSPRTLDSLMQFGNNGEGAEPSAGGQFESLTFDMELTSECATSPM

Row | remaining at 1 h, 150 µM [5] | Compound | inhibition [1] | remaining at 24 h, 150 µM [2] | Activity [3] | Stabilty [4]
1 |  | CC(C)C[C@H](NC(=O)[C@H](Cc1ccc(C(F)(F)P(=O)(O)O)cc1)NC(=O)CNC(=O)CCNC(=O)CCNC(=O)CC[C@@H]1NC(=O)[C@@H](CCCNC(=N)N)NC(=O)[C@H](CCCNC(=N)N)NC(=O)[C@@H](CCCNC(=N)N)NC(=O)[C@H](CCCNC(=N)N)NC(=O)[C@H](Cc2ccc3ccccc3c2)NC(=O)[C@@H](Cc2ccccc2)NC(=O)[C@H](Cc2ccccc2)NC1=O)C(=O)N1CCC[C@H]1C(=O)N(C)[C@@H](CCC(N)=O)C(=O)N[C@H](C(=O)N[C@H](C(N)=O)C(C)C)[C@@H](C)O | inactive | 100% | inactive | 
2 |  | CC(C)C[C@H](NC(=O)[C@H](Cc1ccc(C(F)(F)P(=O)(O)O)cc1)NC(=O)CNC(=O)CCNC(=O)CCNC(=O)CC[C@@H]1NC(=O)[C@@H](CCCNC(=N)N)NC(=O)[C@H](CCCNC(=N)N)NC(=O)[C@@H](CCCNC(=N)N)NC(=O)[C@H](CCCNC(=N)N)NC(=O)[C@H](Cc2ccc3ccccc3c2)NC(=O)[C@@H](Cc2ccccc2)NC(=O)[C@H](Cc2ccccc2)NC1=O)C(=O)N1CCC[C@H]1C(=O)N[C@@H](CCC(N)=O)C(=O)N[C@H](C(=O)N[C@H](C(N)=O)C(C)C)[C@@H](C)O (I: cyclo(F[dF][2Nal]R[dR]R[dR]E) / II: [βAla][βAla]G[F2Pmp]LPQTV-NH2; amide I:8-II:N) | inactive |  |  | Stable
3 | < 20% | CC(C)C[C@H](NC(=O)[C@H](Cc1ccc(OP(=O)(O)O)cc1)NC(=O)CNC(=O)CCNC(=O)CCNC(=O)CC[C@@H]1NC(=O)[C@@H](CCCNC(=N)N)NC(=O)[C@H](CCCNC(=N)N)NC(=O)[C@@H](CCCNC(=N)N)NC(=O)[C@H](CCCNC(=N)N)NC(=O)[C@H](Cc2ccc3ccccc3c2)NC(=O)[C@@H](Cc2ccccc2)NC(=O)[C@H](Cc2ccccc2)NC1=O)C(=O)N1CCC[C@H]1C(=O)N[C@@H](CCC(N)=O)C(=O)N[C@H](C(=O)N[C@H](C(N)=O)C(C)C)[C@@H](C)O (I: cyclo([2Nal]R[dR]R[dR]EF[dF]) / II: [βAla][βAla]G[pY]LPQTV-NH2; amide I:6-II:N) | inactive |  |  | Unstable

— ChEMBL document CHEMBL4725247, “Cytosolic delivery of peptidic STAT3 SH2 domain inhibitors” (Bioorg Med Chem, 2020)
